From publication PMC4094269 (Journal of Medicinal Chemistry, 2014)
“Also recorded” adds a separate entry of the source.

Columns and labels:
PARP-1 = PARP-1 (Homo sapiens, UniProt P09874); assay: PARP-1 inhibition assay; type: biochemical
[1] = test system: BRCA2-deficient DT40 cells; assay: DT40 cell viability; type: cell-based, Chicken; conditions: 72 h
[2] = test system: PARP-1-deficient DT40 cells; assay: DT40 cell viability; type: cell-based, Chicken; conditions: 72 h, veliparib up to 10 μM
wild-type DT40 cells = assay: DT40 cell viability; type: cell-based, Chicken; conditions: 72 h, veliparib up to 10 μM
How it was run: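 Chicken DT40 B-cell lines from an academic lab. 200 cells per well, continuously exposed to a range of drug concentrations for 72 h, in triplicate. Viability read by ATP content: one-step luciferase reagent added, luminescence read after 5 min. Viability is the treated ATP level over untreated ATP level × 100, with untreated set to 100%. SD from n = 3.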

Water solubility = type: physicochemical

Chain of PARP-1 (P09874 whole entry): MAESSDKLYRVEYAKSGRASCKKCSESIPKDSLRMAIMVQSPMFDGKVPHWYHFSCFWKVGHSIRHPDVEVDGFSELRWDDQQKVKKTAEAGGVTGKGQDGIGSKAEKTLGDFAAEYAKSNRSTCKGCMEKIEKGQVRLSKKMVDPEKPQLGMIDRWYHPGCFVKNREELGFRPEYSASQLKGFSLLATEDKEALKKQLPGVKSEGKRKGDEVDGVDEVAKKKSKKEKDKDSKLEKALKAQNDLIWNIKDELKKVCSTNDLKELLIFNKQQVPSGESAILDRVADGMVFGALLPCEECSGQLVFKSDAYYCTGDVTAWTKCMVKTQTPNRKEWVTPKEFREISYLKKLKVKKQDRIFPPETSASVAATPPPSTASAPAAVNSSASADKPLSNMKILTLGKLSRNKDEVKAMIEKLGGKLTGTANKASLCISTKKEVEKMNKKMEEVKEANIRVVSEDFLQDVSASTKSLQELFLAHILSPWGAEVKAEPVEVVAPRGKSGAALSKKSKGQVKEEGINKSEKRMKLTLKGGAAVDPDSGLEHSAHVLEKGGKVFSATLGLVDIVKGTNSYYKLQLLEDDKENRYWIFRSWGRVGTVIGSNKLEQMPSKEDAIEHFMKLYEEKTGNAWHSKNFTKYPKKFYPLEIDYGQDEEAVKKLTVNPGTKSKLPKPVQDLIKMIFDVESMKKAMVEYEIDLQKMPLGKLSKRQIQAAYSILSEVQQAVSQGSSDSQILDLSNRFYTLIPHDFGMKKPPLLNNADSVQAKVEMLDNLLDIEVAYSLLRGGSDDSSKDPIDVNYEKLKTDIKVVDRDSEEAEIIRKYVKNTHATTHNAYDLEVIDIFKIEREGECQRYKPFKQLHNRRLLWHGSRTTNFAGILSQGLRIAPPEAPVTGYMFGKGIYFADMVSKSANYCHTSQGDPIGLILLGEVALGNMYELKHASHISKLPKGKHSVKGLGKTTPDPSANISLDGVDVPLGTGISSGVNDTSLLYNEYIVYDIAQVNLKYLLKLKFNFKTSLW

`NC(=O)c1cc(F)cc2c1OCC2` [Compound 20, 5-Fluoro-2,3-dihydrobenzofuran-7-carboxamide] gave a fold more potent (PARP-1; 20 vs initial lead 3) of about 5 fold.

In the case of `CC1Cc2cc(F)cc(C(N)=O)c2O1` (racemic) [rac-13c, 5-Fluoro-2-methyl-2,3-dihydrobenzofuran-7-carboxamide], the fold more potent (PARP-1; rac-13c vs 13a) is reported as 4 fold.

In the case of `CN1CCN(CCOc2ccc(/C=C3\Oc4c(C(N)=O)cccc4C3=O)cc2)CC1` [Compound 66, (Z)-2-{4′-[2-(4-Methylpiperazin-1-yl)ethoxy]benzylidene}-3-oxo-2,3-dihydrobenzofuran-7-carboxamide], the “cytotoxicity, result in words” value [1] is reported as “selective cytotoxicity; also recorded: selectively killed; also recorded: selectively active”, the “cytotoxicity, result in words” value [2] is reported as “minimally cytotoxic” and the “cytotoxicity, result in words” value (wild-type DT40 cells) is reported as “minimally cytotoxic”. The “water solubility, result in words” value (Water solubility) was “water-soluble”.

With `CC1Cc2cc([N+](=O)[O-])cc(C(N)=O)c2O1` (stereo not shown) [Compound 14, 2-Methyl-5-nitro-2,3-dihydrobenzofuran-7-carboxamide] the “PARP-1 inhibition, result in words” value (PARP-1) was “inactive”.

`NC(=O)c1cccc2c1O/C(=C\c1ccc(OCCCN3CCOCC3)cc1)C2=O` [Compound 67, (Z)-2-[4′-(3-Morpholin-4-ylpropoxy)benzylidene]-3-oxo-2,3-dihydrobenzofuran-7-carboxamide] gave a times more potent (PARP-1; 67 vs ethyl analogue 65) of about 3 times.

In the case of `Cc1cc2c(c(C(N)=O)c1)OC(C)C2` (stereo not shown) [Compound 13b, 2,5-Dimethyl-2,3-dihydrobenzofuran-7-carboxamide], the “PARP-1 inhibition, result in words” value (PARP-1) is reported as “inactive”.

For `NC(=O)c1cccc2c1O/C(=C\c1ccc(O)c(O)c1)C2=O` [Compound 58, (Z)-2-(3′,4′-Dihydroxybenzylidene)-3-oxo-2,3-dihydrobenzofuran-7-carboxamide], the “fold improvement in potency” value (PARP-1; 58 vs core 36) was 30 fold.

With `NC(=O)c1cccc2c1O/C(=C\c1ccc(OCCN3CCOCC3)cc1)C2=O` [Compound 65, (Z)-2-[4′-(2-Morpholin-4-ylethoxy)benzylidene]-3-oxo-2,3-dihydrobenzofuran-7-carboxamide] the fold less potent (PARP-1; 65 vs 64) was 4 fold.

In the case of `CN1CCN(CCS(=O)(=O)Nc2ccc(/C=C3\Oc4c(C(N)=O)cccc4C3=O)cc2)CC1` [Compound 72, (Z)-2-{4-[2-(4-Methylpiperazin-1-yl)ethanesulfonylamino]benzylidene}-3-oxo-2,3-dihydrobenzofuran-7-carboxamide], the “water solubility, result in words” value (Water solubility) is reported as “water-soluble”.

In the case of `NC(=O)c1cccc2c1O/C(=C\c1cc(O)ccc1O)C2=O` [Compound 61, (Z)-2-(2′,5′-Dihydroxybenzylidene)-3-oxo-2,3-dihydrobenzofuran-7-carboxamide], the “PARP-1 inhibition, result in words” value (PARP-1) is reported as “poor inhibition; also recorded: complete loss of potency”.

In the case of `CC1Cc2c(N)ccc(C(N)=O)c2O1` (racemic) [rac-28, 4-Amino-2-methyl-2,3-dihydrobenzofuran-7-carboxamide], the “fold increase in inhibition” value (PARP-1; rac-28 vs rac-13a) is reported as 2 fold.

With `NC(=O)c1cccc2c1O/C(=C\c1ccc(OCC(=O)N3CCOCC3)cc1)C2=O` [Compound 68, (Z)-2-[4′-(2-Morpholin-4-yl-2-oxoethoxy)benzylidene]-3-oxo-2,3-dihydrobenzofuran-7-carboxamide] the “fold improvement in potency” value (PARP-1; 68 vs 65) was 9 fold.

For `NC(=O)c1cccc2c1O/C(=C\c1cc(O)cc(O)c1)C2=O` [Compound 60, (Z)-2-(3′,5′-Dihydroxybenzylidene)-3-oxo-2,3-dihydrobenzofuran-7-carboxamide], the “PARP-1 inhibition, result in words” value (PARP-1) was “poor inhibition; also recorded: complete loss of potency”.

With `CC1Cc2cc(N)cc(C(N)=O)c2O1` (stereo not shown) [Compound 15, 5-Amino-2-methyl-2,3-dihydrobenzofuran-7-carboxamide] the “PARP-1 inhibition, result in words” value (PARP-1) was “inactive”.

For `COc1ccc(/C=C2\Oc3c(C(N)=O)cccc3C2=O)cc1` [Compound 54, (Z)-2-(4′-Methoxybenzylidene)-3-oxo-2,3-dihydrobenzofuran-7-carboxamide], the “fold reduced inhibitory activity” value (PARP-1; 54 vs 57) was 4 fold.

With `NC(=O)c1cccc2c1O/C(=C\c1ccccc1O)C2=O` [Compound 55, (Z)-2-(2′-Hydroxybenzylidene)-3-oxo-2,3-dihydrobenzofuran-7-carboxamide] the “PARP-1 inhibition, result in words” value (PARP-1) was “Poor inhibition”.
